The values below come from PMC7305479 (Russian Journal of Bioorganic Chemistry, 2020).

A short description of data set [1]: Cytotoxicity measurement. The note with it: human, HEp-2 cells. Format: cell-based. A digest of the protocol: (§1)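 Test compound was diluted 2-fold in medium from 2000 µg/mL DMSO stocks and applied to washed monolayers for 24 h at 37°C, 5% CO2. Cells were PBS-washed, then given MTT ([…] in medium) for 1.5 h. The product was dissolved in 96% ethanol and OD read at 535 nm. CC50 was derived from the data by curve analysis.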

The subject of data set [2] is influenza virus strain A/PR/8/34 (H1N1). In words: organism not typed. Format: cell-based, Influenza A virus (IVA). The note with it: for SI (selectivity index, CC50/EC50): Influenza A virus, MDCK cells.
Data set [3] deals with respiratory syncytial virus A2. Kind of data set: Antiviral activity against respiratory syncytial virus in HEp-2 culture. In kind it is cell-based, Human respiratory syncytial virus (RSV). The note with it: for SI (selectivity index, CC50/EC50): RSV, HEp-2 cells. A digest of the protocol: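 HEp-2 monolayers infected with 10-fold dilutions (10–1–10–7) of RSV A2. Test compound was pre-applied 1 h in 3-fold dilutions, starting from the CC50-level concentration made from a 2000 µg/mL DMSO stock. It was re-added at double concentration with virus for 1 h, then washed out and re-applied for 6 days at 37°C, 5% CO2. Read-out was acetone-fixed cell-ELISA (TMB, OD 450 nm), with Reed–Muench titers.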

Data set [4] can be described thus: Cytotoxicity measurement. Format: cell-based. The note with it: dog, MDCK cells. A digest of the protocol:
as §1

In data set [5] the test system is parainfluenza type 3 strain v2932. In words: microbe, parasite or virus in culture. In kind it is cell-based, Human parainfluenza virus type 3 (PIV-3). Particulars: for SI (selectivity index, CC50/EC50): PIV-3, HEp-2 cells.
A short description of a further data set: Solubility. In kind it is physicochemical.
Data set [6] relates to broad spectrum of enveloped viruses. The note with it: cited from earlier work.
The subject of another data set is HEp-2 culture. Kind of data set: Cytotoxicity measurement. Format: cell-based. Particulars: for CC50: MTT, 24 h. A digest of the protocol:
as §1

For a further data set, the system named is MDCK cell culture. In words: Cytotoxicity measurement. In kind it is cell-based. Put shortly: as §1
In a further data set the test system is tick-borne encephalitis. The note with it: cited from earlier work.
For another data set, the system named is herpes simplex type 1. Particulars: cited from earlier work.
Where [7] appears, read: human respiratory syncytial virus, HEp-2.

Consider `O=c1[nH]c(=O)n([C@@H]2O[C@H](CO)[C@@H](O)[C@H]2O)cc1C#Cc1ccc2c3cccc4cccc(c5cccc1c52)c43` [rUY11 (IV), 5-(Perylen-3-ylethynyl)uridine], for which the values for the CC50 at 24 h in “Cytotoxicity measurement [1]” and in “Cytotoxicity measurement [4]” were 599 ± 23 µM and 658 ± 34 µM, respectively. The “SI (selectivity index, CC50/EC50)” value amounted to 100 in [2], 84 in data set [3] and 210 in [5]. Besides, the EC50 (in general, the concentration giving half of the maximal effect) in data set [2] (MDCK) is 6.4 ± 1.2 µM; in data set [3] (setting [7]), 7.1 ± 0.2 µM; in data set [5] (Human respirovirus 3, HEp-2), 2.9 ± 0.4 µM. Moreover, the “solubility in DMSO” value in the data set “Solubility” (DMSO) is recorded as “fairly soluble”. The solubility in water entry in “Solubility” (water) was “only slightly soluble”.

`O=c1[nH]c(=O)n([C@H]2C[C@H](O)[C@@H](CO)O2)cc1C#Cc1ccc2c3cccc4cccc(c5cccc1c52)c43` [dUY11 (I), 5-(perylen-3-ylethynyl)-2′-deoxy-uridine]: the CC50 (usually the concentration giving 50% cytotoxicity) at 24 h was found to be 598 ± 44 µM in “Cytotoxicity measurement [1]” and 492 ± 56 µM in the data set “Cytotoxicity measurement [4]”. Also, the “SI (selectivity index, CC50/EC50)” value came out at 180 in [2], 330 in [3] and 270 in [5]. Further, the EC50 in data set [2] (MDCK) amounted to 2.7 ± 0.7 µM; in data set [3] (setting [7]), 1.8 ± 0.2 µM; in data set [5] (Human respirovirus 3, HEp-2), 2.2 ± 0.5 µM. In data set [6], the “antiviral activity (in words)” value is on record as “highly active”.

Turning to `O=c1[nH]c(=O)n([C@@H]2O[C@H](CO)[C@@H](O)[C@@H]2O)cc1C#Cc1ccc2c3cccc4cccc(c5cccc1c52)c43` [aUY11 (II), 5-(perylen-3-ylethynyl)-arabino-uridine], the CC50 in the data set with HEp-2 culture (HEp-2 culture (PIV-3 columns)) came out at 998 ± 59 µM; with HEp-2 culture (HEp-2 culture (RSV columns)), 998 ± 59 µM; in the data set with MDCK cell culture (MDCK cell culture (IVA columns), MTT, 24 h), 894 ± 23 µM. For the same molecule, the EC50 in [2] (Influenza A virus A/PR/8/34 (H1N1) in MDCK cells) came to 5.2 ± 0.4 µM; in [3] (RSV A2 in HEp-2 cells), 2.3 ± 0.1 µM; in data set [5] (PIV-3 strain v2932 in HEp-2 cells) it was 1.3 ± 0.3 µM. Moreover, the “antiviral activity (in words)” value in [6] was “highly active”.

Regarding `CC(C)(C)C(=O)OCn1c(=O)c(C#Cc2ccc3c4cccc5cccc(c6cccc2c63)c54)cn(CC(=O)O)c1=O` [cm1pUY11 (III), 1-carboxymethyl-3-pivaloyloxymethyl-5-(perylen-3-ylethynyl)uracil], the “antiviral activity (in words)” value in the data set with tick-borne encephalitis and with herpes simplex type 1 was “activity” in each case. Further, the “cytotoxic properties (in words)” value with HEp-2 culture (HEp-2 cell culture, compared with the other three compounds) is recorded as “significantly more pronounced cytotoxic properties”; in the data set with MDCK cell culture (MDCK cell culture, compared with the other three compounds), “significantly more pronounced cytotoxic properties”. The CC50 at 24 h in “Cytotoxicity measurement [1]” was 45 ± 3.4 µM; in the data set “Cytotoxicity measurement [4]” it was 34 ± 1.9 µM. Also, the entries for the “SI (selectivity index, CC50/EC50)” value in data set [2], in [3] and in [5] were 68, 24 and 10, respectively. For the same molecule, the EC50 in [2] (MDCK) was found to be 0.5 ± 0.02 µM; in data set [3] (setting [7]), 1.9 ± 0.1 µM; in data set [5] (Human respirovirus 3, HEp-2) it was 4.3 ± 0.2 µM.
